High-throughput results deposited in PubChem BioAssay by several laboratories.
PP1 inh: counter-screen for PP5 inhibitors: inhibitors of human PP1-alpha. P62136. purified PP1alpha, OMFP fluorescence. inhibition, % at 6.7 µM. 320,000 compounds, 0.9% hits. AID 2235;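 active means inhibition above the mean inhibition of all tested compounds plus 3 SD, computed separately for each screening campaign, cut at about 15% in these data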
Target sequence (P62136 whole entry, looked up): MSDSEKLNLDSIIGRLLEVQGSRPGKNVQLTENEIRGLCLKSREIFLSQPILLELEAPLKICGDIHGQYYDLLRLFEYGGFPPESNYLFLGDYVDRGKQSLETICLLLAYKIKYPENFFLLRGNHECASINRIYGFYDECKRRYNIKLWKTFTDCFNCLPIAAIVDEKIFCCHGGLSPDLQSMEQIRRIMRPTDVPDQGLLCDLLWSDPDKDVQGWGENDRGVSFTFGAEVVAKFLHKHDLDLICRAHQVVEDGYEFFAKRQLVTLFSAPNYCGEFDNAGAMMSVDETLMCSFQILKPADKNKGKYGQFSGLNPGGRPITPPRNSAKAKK
HCV core dimer: HCV core protein dimerization inhibition | inhibition, % at 5 µM | 300,000 compounds, 0.33% hits | TR-FRET GST/Flag-core106 dimerization, 1536-well;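 active means inhibition above the mean of all tested compounds plus 3 SD, set per screening campaign, cut at about 45% in these data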
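System: GST/Flag-tagged HCV core106 proteins. Incubation: compound-protein-antibody incubation 4 h at 22.5 °C. Technique: HTRF with 340 nm excitation, 617/671 nm emission. Medium: KF-containing HEPES buffer, pH 7.45, DTT, CHAPS, BSA. Read-out: inhibition (%) from 671 over 617 nm ratio. Also added: Eu(K)-anti-GST 90 ng/mL plus XL665-anti-Flag 1 µg/mL.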
NadD block: blocks S. aureus nicotinate mononucleotide adenylyltransferase. AID 602399. 360,000 compounds, 0.78% hits. inhibition, % at 20 µM. purified NadD enzyme, colorimetric absorbance read-out; in the data active means inhibition above about 26%
CTSL1 counter: counter-screen for PFM18AAP inhibitors: inhibitors of F. hepatica cathepsin L1; recombinant F. hepatica cathepsin L1, Z-Leu-Arg-MCA fluorescence; inhibition, % at 5.96 µM; 300,000 compounds, 0.49% hits; AID 1906;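 active means inhibition above the mean of all tested compounds plus 3 SD, set per screening campaign, cut at about 17% in these data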
PP5 primary: blocks human protein phosphatase 5 activity | P53041 | purified PP5c, OMFP substrate fluorescence | inhibition, % at 6.7 µM | 320,000 compounds, 0.18% hits;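 active means inhibition above the campaign's mean inhibition across all tested compounds plus 3 SD, cut at about 9.5% in these data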
Myeloid diff 2: promotes myeloid progenitor differentiation | ER-HoxA9 myeloid progenitors, lysozyme-GFP differentiation, flow cytometry | calls only at 10 µM | 360,000 compounds, 1% hits;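 active means normalized GFP-positive differentiation at or above the plate's own cutoff, the solvent-only control mean plus 3 SD; inconclusive means no clear call, values can overlap the other calls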;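 further: cells exposed to compound for four days before flow analysis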
Myeloid diff CP1: compounds promoting myeloid differentiation | 2,300 compounds, 2% hits | ER-HoxA9 myeloid progenitors, GFP/Mac1 double-positive flow | AID 651706 | calls only | shares compounds with Myeloid diff 2;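 active means share of green or green-and-red cells above 9 and 9% in run 1 or 4 and 3% in run 2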
GFP autofluor: compound fluorescence in myeloid differentiation counter-screen; shares compounds with Myeloid diff 2; fluorescence response, % (no concentration beside the values); AID 651707; 2,300 compounds, 7.4% hits; ER-HoxA9 myeloid progenitors, no estrogen, GFP autofluorescence flow cytometry; vehicle wells 0%, positive control 100%;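 active means over 5% cells positive for green fluorescent reporter, or over 2% positive for both it and APC stain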
Large screens that a line does not name were inactive (follow-up assays come after a bar, where shown). Sampled rows, rich in hits. Any-hit rate of the full collection: about 3.1%.

CCOC(=O)c1cc(-c2ccccc2)sc1NC(=O)C(C)C	none
Cc1ccc(C(=O)NC(=S)c2c(C)cc3ccccn23)cc1	Myeloid diff 2 active (no result: PP1 inh, HCV core dimer, CTSL1 counter, PP5 primary) | Myeloid diff CP1 inactive | GFP autofluor 11
CC(=O)N1CC=C2C(C#N)=C(N)C(C#N)(C#N)C(CCc3ccccc3)C2C1 (stereo not drawn)	Myeloid diff 2 active | Myeloid diff CP1 inactive | GFP autofluor inactive
Cc1ccc(N2CN(S(=O)(=O)c3cccc([N+](=O)[O-])c3)c3nc4ccccc4nc32)cc1	none
CS(=O)(=O)NCCCNc1ccc(Cl)cc1[N+](=O)[O-]	none
COc1ccccc1OCCNC(=O)CN1C(=O)NC2(CCCCC2)C1=O	none (no result: HCV core dimer, CTSL1 counter)
CCNCCNC(=O)c1c(O)c2cccc3c2n(c1=O)CCC3	none | Myeloid diff CP1 inactive | GFP autofluor inactive
COc1cccc(C(=O)N2CCC[C@H]2C(=O)N2CCC[C@H]2C(=O)NCc2ccccn2)c1	none (no result: PP1 inh, HCV core dimer, CTSL1 counter, PP5 primary)
COc1ccc([C@H]2C[C@H](n3cc(-c4ccc(F)cc4)nn3)[C@@H](O)CN2CC2CCCCC2)cc1	Myeloid diff 2 active (no result: PP1 inh, HCV core dimer, CTSL1 counter, PP5 primary) | Myeloid diff CP1 inactive | GFP autofluor inactive
O=C(O)Cc1ccc(NS(=O)(=O)c2ccc3ccccc3c2)cc1	none
CCO[C@H]1OC(C(=O)O)=C[C@@H](c2coc3ccccc3c2=O)[C@@H]1CCCO	none
O=c1c2ccccc2nc(-c2ccc(Cl)cc2Cl)n1O	none
COC(=O)c1ccc(NC(=O)C(=O)N2CCN(C(=S)Nc3ccc(C)cc3)CC2)cc1	none | Myeloid diff CP1 inactive | GFP autofluor inactive
CCOC(=O)/C=C1\Nc2ccccc2OC1=O	Myeloid diff 2 active | Myeloid diff CP1 inactive | GFP autofluor inactive
COc1cccc(CNC(=O)CN(C)S(=O)(=O)c2cnc[nH]2)c1	Myeloid diff 2 active | Myeloid diff CP1 inactive | GFP autofluor inactive
Oc1nc(Nc2cccc(Cl)c2)sc1/C=C1\C=Nc2ccccc21	none
CCC(=O)Nc1cccc(NC(=O)CSc2nnc(C3CC3)n2C)c1	none | Myeloid diff CP1 inactive | GFP autofluor inactive
Cc1ccc(-c2nc(CS(=O)CC(=O)NC3CCCC(C)C3C)c(C)o2)cc1 (stereo not drawn)	none
Cc1oc(C(=O)O)cc1CSc1nnc(-c2ccccc2)n1C	none | Myeloid diff CP1 inactive | GFP autofluor inactive
C[C@H](NC(=O)C1CCN(S(=O)(=O)c2ccccc2)CC1)C(=O)NCc1ccccn1	none
COc1cccc(C=Nc2cccc3c(=O)[nH][nH]c(=O)c23)c1O	Myeloid diff 2 active | Myeloid diff CP1 inactive | GFP autofluor inactive
CCOc1cc(/C=C/C(=O)c2ccc(O)cc2)ccc1OCC(=O)N(C)C	none
O=C(c1ccncc1)N1CCN(S(=O)(=O)c2ccc(OC(F)(F)F)cc2)CC1	none (no result: PP1 inh, HCV core dimer, CTSL1 counter, PP5 primary)
O=C(COC(=O)/C=C/c1ccccc1)NNC(=O)c1ccccc1F	none (no result: PP1 inh, HCV core dimer, CTSL1 counter, PP5 primary)
Cn1cc(/C=C(\C#N)C(=O)Nc2ncc(Cc3cccc(Cl)c3)s2)c2ccccc21	none (no result: NadD block, Myeloid diff 2)
CC1CC(C)(C)NC2(CCCC2)N1 (stereo not drawn)	none (no result: PP1 inh, HCV core dimer, CTSL1 counter, PP5 primary)
Cc1ccn2c(=O)c(C(=O)NCCCN3CCCCC3C)c(O)nc2c1 (stereo not drawn)	none
O=C1CCC/C(=N/NC(=O)c2sc3ccccc3c2Cl)C1	none | Myeloid diff CP1 inactive | GFP autofluor inactive
COc1ccccc1C(=O)NCCC(=O)N1CCN(c2ccccc2O)CC1	none
O=C(CN(Cc1ccc(Br)cc1)S(=O)(=O)c1ccccc1)NCC1CCCO1 (stereo not drawn)	none
Cc1cccc(C(=O)N/N=C/c2ccc(OC3CSC3)cc2)c1	none | Myeloid diff CP1 inactive | GFP autofluor inactive
CN1CCN(c2nc(-c3ccccn3)nc3ccccc23)CC1	none
CCOC(=O)C1=C(O)/C(=C/c2cc(OC)c(O)c(OC)c2)SC1=Nc1ccc(OC)cc1	none (no result: PP1 inh, HCV core dimer, CTSL1 counter, PP5 primary) | Myeloid diff CP1 inactive | GFP autofluor 23
C=CCc1cc(Cl)ccc1OCCCn1ccnc1	none
